Measurements taken from ChEMBL document CHEMBL1127745, “Synthesis, resolution, and SAR of (+/-)-2-amino-N-methyl-alpha-(3-methyl-2-thienyl)benzeneethanamine++ + and related analogs as noncompetitive NMDA antagonists with neuroprotective properties” (J Med Chem, 1994).

Key:
Mus musculus = test: Effective dose required for 50% inhibition of clonic seizures in mice induced by racemic NMDLA when administered intraperitoneally; assay type: functional; conditions: ip
Method in brief: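 Swiss Webster mice, 10 per group, dosed ip with drug in distilled water 0.5 h before N-methyl-D,L-aspartic acid 350 mg/kg sc. Each mouse observed 30 min for clonic seizures lasting at least 3 s; protection means no seizure in that time. Controls received vehicle. ED50 taken at time of peak effect from three or more doses, Litchfield-Wilcoxon method.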

Glutamate NMDA receptor = test: Inhibition against NMDA receptor by displacement of [3H]TCP binding from rat cortical membranes; assay type: cell membranes, Membrane
Rattus norvegicus [1] = test: Evaluated for reduction of NMDA-induced necrosis at 0.7 mg/kg intraperitoneal dose in rats.; assay type: functional
Method in brief: (§1)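 Male Sprague-Dawley rats (280-310 g) under chloral hydrate (400 mg/kg ip). Unilateral dorsal hippocampal CA1 lesion made by stereotaxic infusion of NMDA 20 nmol over 5 min. Drugs given sc or ip 1 h before infusion. Brains perfusion-fixed at 7 days and cresyl violet-stained; lesion volume measured by image analysis. n = 4 per group, compared with control by t-test.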

Rattus norvegicus [2] = test: Reduction of photochemically induced cerebral focal ischemia in rat was evaluated by using compound at 3 mg/kg intravenous dose; assay type: functional
Method in brief: (§2)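 Male rats (300-350 g) under halothane (3 vol% induction, 1.2 vol% maintenance in O2). Rose Bengal (5 mg in 1 mL) infused through the femoral vein, then thrombotic focal cortical ischemia induced photochemically with light. Drug given iv 30 min after ischemia to groups of 5-7 rats. Infarct volume (mm3) measured by image analysis of cresyl violet-stained 20-µm sections.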

Rattus norvegicus [3] = test: Evaluated for reduction of NMDA-induced necrosis volume at 0.7 mg/kg intraperitoneally dose in rats.; assay type: functional; conditions: route intraperitoneal; method in brief: as §1
Gerbillinae [4] = test: Percent reduction of carotid artery Carotid artery occlusion-induced hippocampal damage at 5 mg/kg intraperitoneal dose.; assay type: functional, Hippocampus
Method in brief: (§3)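 Male Mongolian gerbils (65-75 g, n = 14-15) under halothane (2.6 vol% induction, 1.2 vol% maintenance in N2:O2 2:1). Forebrain ischemia by bilateral 5-min carotid occlusion with reperfusion. Drug given ip 15 min before or 15 min after occlusion. CA1 cell necrosis rated on a 0-4 scale (0 none to 4 all CA1 cells). Group means compared by t-test.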

Rattus norvegicus [5] = test: Percent change in reduction of photochemically induced cerebral focal ischemia in control and treated rat at 3 mg/kg intravenous dose; assay type: functional; method in brief: as §2
Rattus norvegicus [6] = test: Evaluated for reduction of NMDA-induced necrosis volume at 7.0 mg/kg intraperitoneally dose in rats.; assay type: functional; conditions: route intraperitoneal; method in brief: as §1
Rattus norvegicus [7] = test: Evaluated for reduction of NMDA-induced necrosis at 2.0 mg/kg intraperitoneal dose in rats.; assay type: functional; method in brief: as §1
Rattus norvegicus [8] = test: Evaluated for reduction of NMDA-induced necrosis volume at 2.0 mg/kg intraperitoneally dose in rats.; assay type: functional; conditions: route intraperitoneal; method in brief: as §1
Rattus norvegicus [9] = test: Evaluated for reduction of NMDA-induced necrosis at 7.0 mg/kg intraperitoneal dose in rats.; assay type: functional; method in brief: as §1
Rattus norvegicus [10] = test: Reduction of photochemically induced cerebral focal ischemia in rat was evaluated by using control at 3 mg/kg intravenous dose; assay type: functional; method in brief: as §2
Gerbillinae [11] = test: Carotid artery occlusion-induced hippocampal damage was evaluated by using control 15 min before carotid occlusion at 5 mg/kg intraperitoneal dose.; assay type: functional, Hippocampus; method in brief: as §3
Gerbillinae [12] = test: Carotid artery occlusion-induced hippocampal damage was evaluated by using compound 15 min before carotid occlusion at 5 mg/kg intraperitoneal dose.; assay type: functional, Hippocampus; method in brief: as §3
Rattus norvegicus [13] = test: Reduction of photochemically induced cerebral focal ischemia in rat was evaluated at 0.1 mg/kg intravenous dose; assay type: functional; method in brief: as §2
Rattus norvegicus [14] = test: Percent change in reduction of photochemically induced cerebral focal ischemia in control and treated rat at 1.0 mg/kg intravenous dose; assay type: functional; method in brief: as §2
Rattus norvegicus [15] = test: Percent change in reduction of photochemically induced cerebral focal ischemia in control and treated rat at 0.3 mg/kg intravenous dose; assay type: functional; method in brief: as §2
Rattus norvegicus [16] = test: Reduction of photochemically induced cerebral focal ischemia in rat was evaluated at 1.0 mg/kg intravenous dose; assay type: functional; method in brief: as §2
Gerbillinae [17] = test: Percent reduction of carotid artery occlusion-induced hippocampal damage at 30 mg/kg intraperitoneal dose.; assay type: functional, Hippocampus; method in brief: as §3
Gerbillinae [18] = test: Carotid artery occlusion-induced hippocampal damage was evaluated by using compound 15 min before carotid occlusion at 30 mg/kg intraperitoneal dose.; assay type: functional, Hippocampus; method in brief: as §3
Rattus norvegicus [19] = test: Evaluated for reduction of NMDA-induced necrosis at 30 mg/kg subcutaneous dose in rats.; assay type: functional; method in brief: as §1
Rattus norvegicus [20] = test: Evaluated for reduction of NMDA-induced necrosis at 100 mg/kg subcutaneous dose in rats.; assay type: functional; method in brief: as §1
Rattus norvegicus [21] = test: Evaluated for reduction of NMDA-induced necrosis volume at 100 mg/kg subcutaneous dose in rats.; assay type: functional; method in brief: as §1
Rattus norvegicus [22] = test: Evaluated for reduction of NMDA-induced necrosis volume at 30 mg/kg subcutaneous dose in rats.; assay type: functional; method in brief: as §1

CNC(Cc1cc(Br)ccc1N)c1sccc1C (stereo unspecified)
ED50 (Mus musculus): > 5 mg/kg
IC50 (Glutamate NMDA receptor): 0.045 µM

C[C@]12N[C@H](Cc3ccccc31)c1ccccc12 [DIZOCILPINE]
Reduction (Rattus norvegicus [1]): <44%
ED50 (Mus musculus): 0.38 mg/kg
Treated (Rattus norvegicus [2]): 52
Volume (Rattus norvegicus [3]): 0.1 µM
Reduction (Gerbillinae [4]): <22%
Change (Rattus norvegicus [5]): -24%
Volume (Rattus norvegicus [6]): 0.0025 µM
Reduction (Rattus norvegicus [7]): <94%
Volume (Rattus norvegicus [8]): 0.01 µM
Reduction (Rattus norvegicus [9]): <98%
Control (Rattus norvegicus [10]): 68
Control (Gerbillinae [11]): 1.05
Treated (Gerbillinae [12]): 0.8

Cc1ccsc1C(Cc1ccccc1N)N(C)C (stereo unspecified)
ED50 (Mus musculus): > 60 mg/kg
IC50 (Glutamate NMDA receptor): 0.37 µM

CNC(Cc1ccc(C(F)(F)F)cc1N)c1sccc1C (stereo unspecified)
IC50 (Glutamate NMDA receptor): > 10 µM

Cc1ccsc1C(N)Cc1ccccc1N.Cl (stereo unspecified)
ED50 (Mus musculus): 19 mg/kg
IC50 (Glutamate NMDA receptor): 4 µM

O=C(O)C1CN(CCCP(=O)(O)O)CCN1 (stereo unspecified)
IC50 (Glutamate NMDA receptor): > 100 µM

CNC(Cc1ccccc1N)c1sccc1C.Cl (stereo in doubt; (+)3a)
IC50 (Glutamate NMDA receptor): 0.18 µM
Treated (Rattus norvegicus [13]): 59
Change (Rattus norvegicus [14]): 14%
Change (Rattus norvegicus [15]): 13%
Treated (Rattus norvegicus [16]): 67
Reduction (Gerbillinae [17]): 51%
Treated (Gerbillinae [18]): 1.5

CCNC(Cc1ccccc1N)c1sccc1C.Cl (stereo unspecified)
ED50 (Mus musculus): 6.4 mg/kg
IC50 (Glutamate NMDA receptor): 0.043 µM
Reduction (Rattus norvegicus [19]): 67%
Reduction (Rattus norvegicus [20]): 95%
Volume (Rattus norvegicus [21]): 0.0098 µM
Volume (Rattus norvegicus [22]): 0.059 µM

CNC(Cc1ccccc1N)c1ccc(C)s1 (stereo unspecified)
ED50 (Mus musculus): > 60 mg/kg
IC50 (Glutamate NMDA receptor): 5.2 µM
